Laboratory results taken from ChEMBL document CHEMBL1137710, “Synthesis and in vitro antitumor activity of new quinoxaline derivatives” (2009).

Assays:
Assay type in all cases: functional
HL-60(TB) = assay: Growth inhibition of human HL-60(TB) cells after 48 hrs by sulforhodamine B assay; conditions: HL-60, 48 h
In short: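 Tested only on compounds active in a three-line prescreen, in the NCI 60-human-tumour-cell-line panel over a 5-log dose range. Values come from dose–response curves as log10 molar GI50, the concentration inhibiting 50% net cell growth. Log10 TGI (total growth inhibition) and log10 LC50 (50% net cell death) were derived too. Mean graph midpoints include insensitive lines at the highest concentration tested.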

K562 = assay: Growth inhibition of human K562 cells after 48 hrs by sulforhodamine B assay; conditions: K562, 48 h
In short: (§1)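 NCI 60-human-tumor-cell-line panel, with compounds tested over a 5-log dose range. Values are taken from dose-response curves as log10 molar concentrations: GI50 is 50% net growth inhibition, TGI is total growth inhibition, and LC50 is 50% net cell death.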

SR = assay: Growth inhibition of human SR cells after 48 hrs by sulforhodamine B assay
In short: (§2)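 Run in the NCI 60-human-tumour-cell-line panel, tested over a 5-log dose range. Dose–response curves gave three values per cell line, each as a log10 molar concentration: GI50 (50% inhibition of net cell growth), TGI (total inhibition of net growth) and LC50 (50% net cell death). The mean graph midpoint is the arithmetic mean over all lines, with insensitive lines entered at the highest concentration tested.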

MOLT-4 = assay: Growth inhibition of human MOLT4 cells after 48 hrs by sulforhodamine B assay; conditions: MOLT-4, 48 h; in short: as §1
EKVX = assay: Growth inhibition of human EKVX cells after 48 hrs by sulforhodamine B assay; in short: as §1
HOP-62 = assay: Growth inhibition of human HOP62 cells after 48 hrs by sulforhodamine B assay; conditions: HOP-62, 48 h; in short: as §1
HOP-92 = assay: Growth inhibition of human HOP92 cells after 48 hrs by sulforhodamine B assay; conditions: HOP-92, 48 h; in short: as §1
NCI-H322M = assay: Growth inhibition of human NCI-H322M cells after 48 hrs by sulforhodamine B assay; in short: as §1
NCI-H522 = assay: Growth inhibition of human NCI-H522 cells after 48 hrs by sulforhodamine B assay; conditions: NCI-H522, 48 h; in short: as §1
HCT-15 = assay: Growth inhibition of human HCT15 cells after 48 hrs by sulforhodamine B assay; conditions: HCT-15, 48 h; in short: as §1
HT-29 = assay: Growth inhibition of human HT-29 cells after 48 hrs by sulforhodamine B assay; conditions: HT-29, 48 h; in short: as §1
KM12 = assay: Growth inhibition of human KM12 cells after 48 hrs by sulforhodamine B assay; conditions: KM12, 48 h; in short: as §1
SF-539 = assay: Growth inhibition of human SF539 cells after 48 hrs by sulforhodamine B assay; conditions: SF-539, 48 h; in short: as §1
SNB-75 = assay: Growth inhibition of human SNB75 cells after 48 hrs by sulforhodamine B assay; conditions: SNB-75, 48 h; in short: as §2
LOX IMVI = assay: Growth inhibition of human LOXIMVI cells after 48 hrs by sulforhodamine B assay; in short: as §1
SK-MEL-2 = assay: Growth inhibition of human SK-MEL-2 cells after 48 hrs by sulforhodamine B assay; conditions: SK-MEL-2, 48 h; in short: as §1
OVCAR-3 = assay: Growth inhibition of human OVCAR-3 cells after 48 hrs by sulforhodamine B assay; conditions: OVCAR-3, 48 h; in short: as §1
OVCAR-5 = assay: Growth inhibition of human OVCAR5 cells after 48 hrs by sulforhodamine B assay; conditions: OVCAR-5, 48 h; in short: as §1
786-0 = assay: Growth inhibition of human 786-0 cells after 48 hrs by sulforhodamine B assay; conditions: 786-0, 48 h; in short: as §1
A498 = assay: Growth inhibition of human A498 cells after 48 hrs by sulforhodamine B assay; conditions: A498, 48 h; in short: as §1
ACHN = assay: Growth inhibition of human ACHN cells after 48 hrs by sulforhodamine B assay
CAKI-1 = assay: Growth inhibition of human Caki1 cells after 48 hrs by sulforhodamine B assay; conditions: CAKI-1, 48 h; in short: as §1
SN12C = assay: Growth inhibition of human SN12C cells after 48 hrs by sulforhodamine B assay; in short: as §2
UO-31 = assay: Growth inhibition of human UO31 cells after 48 hrs by sulforhodamine B assay; conditions: UO-31, 48 h; in short: as §2
NCI/ADR-RES = assay: Growth inhibition of human NCI/ADR-RES cells after 48 hrs by sulforhodamine B assay; in short: as §1
[1] = Growth inhibition of human Hs 578T cells after 48 hrs by sulforhodamine B assay; in short: as §1
BT-549 = assay: Growth inhibition of human BT549 cells after 48 hrs by sulforhodamine B assay; conditions: BT-549, 48 h; in short: as §1
[2] = read-out: pLC50 (the source's name) (converted)

Nc1cc(N)c2nc(-c3ccccc3)c(Sc3ccc(F)cc3)nc2c1
GI50 (HL-60(TB)): 38.9 µM | LC50 (HL-60(TB)): > 100 µM | TGI (HL-60(TB); read-out: pTGI (converted)): > 100 µM | GI50 (K562): 39.8 µM | LC50 (K562): > 100 µM | TGI (K562; read-out: pTGI (converted)): 38.9 µM | GI50 (SR): 35.5 µM | LC50 (concentration giving 50% net cell death) (SR): > 100 µM | TGI (SR; read-out: pTGI (converted)): > 100 µM | GI50 (MOLT-4): > 100 µM | LC50 (MOLT-4): > 100 µM | TGI (MOLT-4; read-out: pTGI (converted)): > 100 µM | GI50 (EKVX): 20.4 µM | LC50 (50% net cell kill) (EKVX): 83.2 µM | TGI (EKVX; read-out: pTGI (converted)): 41.7 µM | GI50 (HOP-62): 16.6 µM | LC50 (HOP-62): 70.8 µM | TGI (HOP-62; read-out: pTGI (converted)): 34.7 µM | GI50 (HOP-92): 22.9 µM | LC50 (50% net cell death) (HOP-92): > 100 µM | TGI (HOP-92; read-out: pTGI (converted)): 55 µM | GI50 (NCI-H322M): 20.4 µM | LC50 (NCI-H322M): 70.8 µM | TGI (NCI-H322M; read-out: pTGI (converted)): 38 µM | GI50 (NCI-H522): > 100 µM | LC50 (NCI-H522): > 100 µM | TGI (NCI-H522; read-out: pTGI (converted)): > 100 µM | GI50 (HCT-15): 13.5 µM | LC50 (HCT-15): 56.2 µM | TGI (HCT-15; read-out: pTGI (converted)): 27.5 µM | GI50 (HT-29): 17.8 µM | LC50 (HT-29): > 100 µM | TGI (HT-29; read-out: pTGI (converted)): 45.7 µM | GI50 (KM12): 20.9 µM | LC50 (50% net cell kill) (KM12): > 100 µM | TGI (KM12; read-out: pTGI (converted)): 49 µM | GI50 (SF-539): 21.4 µM | LC50 (SF-539): 75.9 µM | TGI (SF-539; read-out: pTGI (converted)): 39.8 µM | GI50 (SNB-75): 20.9 µM | LC50 (SNB-75): > 100 µM | TGI (SNB-75; read-out: pTGI (converted)): 47.9 µM | GI50 (LOX IMVI): 22.9 µM | LC50 (LOX IMVI): 74.1 µM | TGI (LOX IMVI; read-out: pTGI (converted)): 40.7 µM | GI50 (SK-MEL-2): 38 µM | CC50 (SK-MEL-2; [2]): > 100 µM | TGI (SK-MEL-2; read-out: pTGI (converted)): > 100 µM | GI50 (OVCAR-3): 16.2 µM | CC50 (OVCAR-3; [2]): 69.2 µM | TGI (OVCAR-3; read-out: pTGI (converted)): 33.9 µM | GI50 (OVCAR-5): 19.1 µM | CC50 (OVCAR-5; [2]): > 100 µM | TGI (OVCAR-5; read-out: pTGI (converted)): 45.7 µM | GI50 (786-0): > 100 µM | CC50 (786-0; [2]): > 100 µM | TGI (786-0; read-out: pTGI (converted)): > 100 µM | GI50 (A498): > 100 µM | CC50 (A498; [2]): > 100 µM | TGI (A498; read-out: pTGI (converted)): > 100 µM | GI50 (ACHN): > 100 µM | CC50 (ACHN; [2]): > 100 µM | TGI (ACHN; read-out: pTGI (converted)): > 100 µM | GI50 (CAKI-1): > 100 µM | CC50 (CAKI-1; [2]): > 100 µM | TGI (CAKI-1; read-out: pTGI (converted)): > 100 µM | GI50 (SN12C): > 100 µM | CC50 (SN12C; [2]): > 100 µM | TGI (SN12C; read-out: pTGI (converted)): > 100 µM | GI50 (UO-31): > 100 µM | CC50 (UO-31; [2]): > 100 µM | TGI (UO-31; read-out: pTGI (converted)): > 100 µM | GI50 (NCI/ADR-RES): 16.6 µM | CC50 (NCI/ADR-RES; [2]): 72.4 µM | TGI (NCI/ADR-RES; read-out: pTGI (converted)): 34.7 µM | GI50 [1]: 26.9 µM | CC50 [1, 2]: > 100 µM | TGI ([1]; read-out: pTGI (converted)): 61.7 µM | GI50 (BT-549): 21.9 µM | CC50 (BT-549; [2]): 89.1 µM | TGI (BT-549; read-out: pTGI (converted)): 43.7 µM
